According to ChEMBL document CHEMBL1158535, “Thiazole, oxadiazole, and carboxamide derivatives of artemisinin are highly selective and potent inhibitors of Toxoplasma gondii” (J Med Chem, 2010):
Activity calls are given as the source filed them. The rule behind the calls is not given here.

How the values were obtained:
[1] = Therapeutic index, ratio of TD50 for HFF cells to IC50 for Toxoplasma gondii F2; type: cell-based; conditions: human, read-out: TI
[2] = Cytotoxicity against HFF after 5 days by CellTiter 96 Aqueous One Solution assay; conditions: human, HFF cells; read-out: TD50
[3] = test system: Toxoplasma gondii; assay: Antiparasitic activity against Toxoplasma gondii 2F infected in HFF cells assessed as beta galactosidase activity after 5 days; type: functional, organism-based; conditions: 120 h
Summary of the method: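 HFF monolayers infected with β-galactosidase-expressing T. gondii 2F tachyzoites; compounds from final 320 μM serially diluted 0.5 log10, drug-free parasite control. After 4 days at 37°C/5% CO2, CPRG substrate added and incubated 1 more day. Absorbance 570-650 nm relative to parasite control. IC50 calculated; at least three independent experiments.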

[4] = test system: Toxoplasma gondii; assay: Antiparasitic activity against Toxoplasma gondii 2F infected in HFF cells assessed as inhibition of parasite replication at 5 uM; type: functional, organism-based
Summary of the method: (§1)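 HFF monolayers inoculated with tachyzoites, 2 h at 37°C/5% CO2, then compound (1, 5 or 10 μM) or DMSO added. Replication 24-26 h, then fixed, permeabilized, immunolabeled anti-p30 with DAPI. Parasites per vacuole (1, 2, 4, 8+) counted by eye in 10 random fields; reported as modal number/doublings.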

[5] = test system: Toxoplasma gondii; assay: Antiparasitic activity against Toxoplasma gondii 2F infected in HFF cells assessed as inhibition of parasite replication at 1 uM; type: functional, organism-based; summary of the method: as §1
[6] = test system: Toxoplasma gondii; assay: Antiparasitic activity against Toxoplasma gondii 2F infected in HFF cells assessed as inhibition of parasite replication at 10 uM; type: functional, organism-based; summary of the method: as §1

Row | SMILES | selectivity ratio [1] | CC50 at 120 h [2] | IC50 [3] | Activity [4] | Activity [5] | Activity [6]
1 | CC1=C(C(=O)NCc2cc(F)cc(F)c2)O[C@@H]2O[C@@]3(C)CC[C@H]4[C@H](C)CC[C@@H]1[C@@]24OO3 | 1560 | ≥ 320000 nM | 360 nM |  |  | 
2 | CC1=C(c2nc(-c3ccc(C)cc3)cs2)O[C@@H]2O[C@@]3(C)CC[C@H]4[C@H](C)CC[C@@H]1[C@@]24OO3 | 1610 | ≥ 320000 nM | 350 nM |  |  | 
3 | CC1=C(c2nc(C(C)(C)C)cs2)O[C@@H]2O[C@@]3(C)CC[C@H]4[C@H](C)CC[C@@H]1[C@@]24OO3 | 2250 | ≥ 320000 nM | 250 nM | Active | Active | Active
4 | CNC(=O)C1=C(C)[C@@H]2CC[C@@H](C)[C@@H]3CC[C@@]4(C)OO[C@@]23[C@H](O1)O4 | 37 | ≥ 320000 nM | 15000 nM |  |  | 
5 | CC1=C(c2ncc(C)s2)O[C@@H]2O[C@@]3(C)CC[C@H]4[C@H](C)CC[C@@H]1[C@@]24OO3 | 1520 | ≥ 320000 nM | 370 nM | Active | Active | Active
6 | CCc1csc(C2=C(C)[C@@H]3CC[C@@H](C)[C@@H]4CC[C@@]5(C)OO[C@@]34[C@H](O2)O5)n1 | 1410 | ≥ 320000 nM | 400 nM |  |  | 
7 | CC1=C(C(=O)NCc2ccc(F)c(F)c2)O[C@@H]2O[C@@]3(C)CC[C@H]4[C@H](C)CC[C@@H]1[C@@]24OO3 | 166 | 78000 nM | 470 nM |  |  | 
8 | CC1=C(c2nc(C)cs2)O[C@@H]2O[C@@]3(C)CC[C@H]4[C@H](C)CC[C@@H]1[C@@]24OO3 | 1410 | ≥ 320000 nM | 400 nM | Active | Active | Active
9 | CCN(CC)C(=O)C1=C(C)[C@@H]2CC[C@@H](C)[C@@H]3CC[C@@]4(C)OO[C@@]23[C@H](O1)O4 | 2.1 | 23000 nM | 11000 nM |  |  | 
10 | CC1=C(C(=O)NCc2ccc(C)cc2)O[C@@H]2O[C@@]3(C)CC[C@H]4[C@H](C)CC[C@@H]1[C@@]24OO3 | 331 | 169000 nM | 510 nM |  |  | 
11 | CC1=C(c2nc(-c3ccccc3)cs2)O[C@@H]2O[C@@]3(C)CC[C@H]4[C@H](C)CC[C@@H]1[C@@]24OO3 | 1650 | ≥ 320000 nM | 340 nM | Active | Active | Active
12 | CC1=C(c2nc(C)no2)O[C@@H]2O[C@@]3(C)CC[C@H]4[C@H](C)CC[C@@H]1[C@@]24OO3 | 669 | ≥ 320000 nM | 840 nM |  |  | 
13 | CC1=C(C(=O)NCc2ccc(F)cc2)O[C@@H]2O[C@@]3(C)CC[C@H]4[C@H](C)CC[C@@H]1[C@@]24OO3 | 153 | 72000 nM | 470 nM |  |  | 
14 | CC1=C(c2nc(-c3ccc(S(C)(=O)=O)cc3)cs2)O[C@@H]2O[C@@]3(C)CC[C@H]4[C@H](C)CC[C@@H]1[C@@]24OO3 | 1340 | ≥ 320000 nM | 420 nM |  |  | 
15 | CSc1ccc(-c2csc(C3=C(C)[C@@H]4CC[C@@H](C)[C@@H]5CC[C@@]6(C)OO[C@@]45[C@H](O3)O6)n2)cc1 | 1410 | ≥ 320000 nM | 400 nM |  |  | 
16 | CC1=C(C(=O)NCc2ccccc2)O[C@@H]2O[C@@]3(C)CC[C@H]4[C@H](C)CC[C@@H]1[C@@]24OO3 | 839 | ≥ 320000 nM | 670 nM |  |  | 
17 | CC1=C(C(=O)NCc2ccc(C(F)(F)F)cc2)O[C@@H]2O[C@@]3(C)CC[C@H]4[C@H](C)CC[C@@H]1[C@@]24OO3 | 1650 | ≥ 320000 nM | 340 nM |  |  | 
18 | CO[C@H]1O[C@@H]2O[C@@]3(C)CC[C@H]4[C@H](C)CC[C@@H]([C@H]1C)[C@@]24OO3 [ARTEMETHER] | 1810 | ≥ 320000 nM | 310 nM |  |  | 
19 | COc1cc(Cc2cnc(N)nc2N)cc(OC)c1OC [TRIMETHOPRIM] | 12 | ≥ 320000 nM | 46000 nM |  |  | 
20 | COc1ccc(-c2csc(C3=C(C)[C@@H]4CC[C@@H](C)[C@@H]5CC[C@@]6(C)OO[C@@]45[C@H](O3)O6)n2)cc1 | 25 | 19000 nM | 750 nM |  |  | 
21 | CC1=C(c2nccs2)O[C@@H]2O[C@@]3(C)CC[C@H]4[C@H](C)CC[C@@H]1[C@@]24OO3 | 511 | ≥ 320000 nM | 1100 nM |  |  | 
22 | C[C@@H]1CC[C@H]2[C@@H](C)C(=O)O[C@@H]3O[C@@]4(C)CC[C@@H]1[C@]32OO4 [ARTEMISININ] | 879 | ≥ 320000 nM | 640 nM |  |  | 
23 | CC1=C(c2nc(-c3ccccc3)no2)O[C@@H]2O[C@@]3(C)CC[C@H]4[C@H](C)CC[C@@H]1[C@@]24OO3 | 320 | 141000 nM | 440 nM | Active | Active | Active
24 | CC1=C(c2nc(C3CCCCC3)cs2)O[C@@H]2O[C@@]3(C)CC[C@H]4[C@H](C)CC[C@@H]1[C@@]24OO3 | 3 | 1800 nM | 590 nM |  |  | 
25 | CC1=C(C(=O)NCc2cc(Br)cc(Br)c2)O[C@@H]2O[C@@]3(C)CC[C@H]4[C@H](C)CC[C@@H]1[C@@]24OO3 | 694 | ≥ 320000 nM | 810 nM |  |  | 
26 | CCNC(=O)C1=C(C)[C@@H]2CC[C@@H](C)[C@@H]3CC[C@@]4(C)OO[C@@]23[C@H](O1)O4 | 38 | 259000 nM | 6800 nM |  |  | 
27 | CC1=C(c2nc(C)c(C)s2)O[C@@H]2O[C@@]3(C)CC[C@H]4[C@H](C)CC[C@@H]1[C@@]24OO3 | 240 | 38000 nM | 160 nM | Active | Active | Active
